For series [1], the system named is Rattus norvegicus. As to the kind of experiment: Antidiabetic activity in Wistar rat assessed as reduction of glucose level at 30 to 300 mg/kg, po qd for 5 days measured in day 3. Format: functional, organism-based. An outline of the steps: (§1)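 Five-day rat study with daily oral dosing. Blood glucose was measured on day 3. Hepatic lipidosis was assessed at study end by Oil Red O staining of liver.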

Series [2] concerns Rattus norvegicus. As to the kind of experiment: Hepatic toxicity in Wistar rat assessed as lipidosis at 30 to 300 mg/kg, po qd for 5 days by Oil Red O staining. The series is classed as organism-based. More on the design: dose 30-300 mg/kg, route oral. As to conditions: in vivo, 120 h. The gist of the method: as §1
Series [3] concerns the target T1, Hexokinase-4 (Homo sapiens) (UniProt P35557).
T1 sequence (whole entry): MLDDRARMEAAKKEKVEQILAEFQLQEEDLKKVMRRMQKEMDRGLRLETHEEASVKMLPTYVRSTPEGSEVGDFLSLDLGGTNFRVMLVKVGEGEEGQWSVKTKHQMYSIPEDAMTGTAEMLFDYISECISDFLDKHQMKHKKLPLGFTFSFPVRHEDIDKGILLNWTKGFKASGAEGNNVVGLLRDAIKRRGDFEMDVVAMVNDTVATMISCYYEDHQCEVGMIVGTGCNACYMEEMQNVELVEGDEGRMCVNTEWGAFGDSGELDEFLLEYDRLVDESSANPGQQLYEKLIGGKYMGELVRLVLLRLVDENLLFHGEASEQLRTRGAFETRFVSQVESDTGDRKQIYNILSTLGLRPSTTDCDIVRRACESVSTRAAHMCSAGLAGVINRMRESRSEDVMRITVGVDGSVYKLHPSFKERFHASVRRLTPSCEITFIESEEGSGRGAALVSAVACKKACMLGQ
The experiment in a line: Activation of human recombinant glucokinase assessed as concentration required for 1.5 fold increase in enzymatic activity. An outline of the steps:
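Human recombinant GK; activator at fixed concentrations from ∼0.010 to 30 μM, each in duplicate, with glucose held at 5 mM. SC1.5 is the activator concentration giving a 1.5-fold rise in enzymatic activity over untreated GK. Assay CV was about 15%.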

The source made the active and inactive calls. The calls are words filed in the database; no cut-off is given here.

On to `CS(=O)(=O)c1ccc(C(CC2CCCC2)C(=O)NC(N)=S)cc1` (racemic), for which the outcome in the series with Rattus norvegicus [1] was inactive. The figures for the Activity entry (with Rattus norvegicus [2]; in series [3]) were “Toxic” and 45 µM, respectively.

(Values after ChEMBL document CHEMBL2163188, “Discovery of piragliatin--first glucokinase activator studied in type 2 diabetic patients” (J Med Chem, 2012).)
